Test results as given in ChEMBL document CHEMBL4673366, “Cyclic Phosphopantothenic Acid Prodrugs for Treatment of Pantothenate Kinase-Associated Neurodegeneration” (J Med Chem, 2020).

What was measured:
[1] = Induction of Coenzyme A regeneration in human IMR-32 PANK2 knockdown cells at 50 uM for 24 hrs by HPLC analysis relative to control; format: functional
Summary of the method: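 PANK2-knockout neuroblastoma cells were grown in MEM with 10% FBS and 1 µg/mL puromycin and seeded at 0.2×10⁶ cells/well. After 72 h, they were dosed at 50 µM in DMSO (final 0.1%) at 37 °C. Washed, frozen pellets were reconstituted in ammonium acetate (pH 5.1) with internal standard, and free CoA was measured by LC-MS/MS. Intracellular volume was taken as 2 µL/10⁶ cells; results are fold over vehicle-treated cells.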

[2] = Stability of compound in human whole blood assessed as half life; format: ADME, tissue-based
[3] = Apparent permeability in porcine brain endothelial cells; format: ADME, cell-based, Sus scrofa, Endothelial cell; details: pig
[4] = Stability of compound in human hepatocytes assessed as half life; format: ADME, cell-based, Hepatocyte

| half-life [2] [min] | Structure (SMILES) | fold change (FC) [1] | further results |
| --- | --- | --- | --- |
|  | COC(=O)CCNC(=O)[C@@H]1OP(=O)(OCOC(=O)c2cc(C)nn2C)OCC1(C)C (mixture of isomers) | 42 |  |
|  | COC(=O)CCNC(=O)[C@@H]1O[P@@](=O)(Oc2ccc(F)cc2)OCC1(C)C | 2 |  |
| < 9.6 | COC(=O)CCNC(=O)[C@@H]1O[P@](=O)(OCOC(=O)c2scnc2C)OCC1(C)C (relative stereo) |  |  |
| 11.4 | CC(C)(C)C(=O)OCO[P@@]1(=O)OCC(C)(C)[C@H](C(=O)NCCC(=O)OC2CCN(Cc3ccccc3)C2)O1 (stereo not given in full) | 207 |  |
| 26.4 | COC(=O)CCNC(=O)[C@@H]1O[P@](=O)(OCOC(=O)c2scnc2C(C)(C)C)OCC1(C)C (relative stereo) |  |  |
|  | CCc1cc(C(=O)OCOP2(=O)OCC(C)(C)[C@H](C(=O)NCCC(=O)OC)O2)n(C)n1 (mixture of isomers) | 130 |  |
| < 9.6 | CC(C)(C)C(=O)OCO[P@@]1(=O)OCC(C)(C)[C@H](C(=O)NCCC(=O)OCCc2ccccn2)O1 | 100 |  |
|  | COC(=O)CCNC(=O)[C@@H]1OP(=O)(OCOC(=O)c2ocnc2C)OCC1(C)C (mixture of isomers) | 39 |  |
|  | COC(=O)CCNC(=O)[C@@H]1OP(=O)(OCOC(=O)c2cncs2)OCC1(C)C (mixture of isomers) | 88 |  |
| > 60 | CC(C)(C)C(=O)OCO[P@@]1(=O)OCC(C)(C)[C@H](C(=O)NCCC(=O)O)O1 | 4 |  |
| > 60 | CC(C)(C)OC(=O)CCNC(=O)[C@@H]1OP(=O)(OCOC(=O)C(C)(C)C)OCC1(C)C (mixture of isomers) | 2 |  |
|  | COC(=O)CCNC(=O)[C@@H]1OP(=O)(OCOC(=O)C(C)C)OCC1(C)C (mixture of isomers) | 92 |  |
|  | COC(=O)CCNC(=O)[C@@H]1OP(=O)(OCOC(=O)c2cc(C(C)(C)C)n[nH]2)OCC1(C)C (mixture of isomers) | 85 |  |
|  | CCCC(=O)OCOP1(=O)OCC(C)(C)[C@H](C(=O)NCCC(=O)OC)O1 (mixture of isomers) | 84 |  |
|  | COC(=O)CCNC(=O)[C@@H]1OP(=O)(OCOC(=O)c2ccncc2)OCC1(C)C (mixture of isomers) | 35 |  |
| 31.2 | COC(=O)CCNC(=O)[C@@H]1O[P@@](=O)(OCOC(=O)c2ocnc2C)OCC1(C)C (relative stereo) |  |  |
| < 9.6 | COC(=O)CCNC(=O)[C@@H]1O[P@@](=O)(OCOC(=O)c2ccns2)OCC1(C)C (relative stereo) |  |  |
| < 9.6 | COC(=O)CCNC(=O)[C@@H]1O[P@](=O)(OCOC(=O)c2cc(C)nn2C)OCC1(C)C (relative stereo) |  |  |
| 16.8 | CCOC(=O)CCNC(=O)[C@@H]1O[P@@](=O)(OCOC(=O)C(C)(C)C)OCC1(C)C | 85 |  |
| < 9.6 | COC(=O)CCNC(=O)[C@@H]1O[P@](=O)(OCOC(=O)c2cc(C(C)(C)C)n[nH]2)OCC1(C)C (relative stereo) |  |  |
| < 9.6 | COC(=O)CCNC(=O)[C@@H]1O[P@](=O)(OCOC(=O)c2ccnn2C)OCC1(C)C |  |  |
| < 9.6 | CCc1cc(C(=O)OCO[P@]2(=O)OCC(C)(C)[C@H](C(=O)NCCC(=O)OC)O2)n(C)n1 (relative stereo) |  |  |

| half-life [2] [min] | Structure (SMILES) | fold change (FC) [1] | further results |
| --- | --- | --- | --- |
|  | COC(=O)CCNC(=O)[C@@H]1O[P@@](=O)(OC(C)OC(=O)C(C)(C)C)OCC1(C)C (stereo not given in full) | 3 |  |
|  | COC(=O)CCNC(=O)[C@@H]1OP(=O)(OCOC(=O)c2cnccn2)OCC1(C)C (mixture of isomers) | 77 |  |
|  | COC(=O)CCNC(=O)[C@@H]1OP(=O)(OCOC(=O)OC(C)C)OCC1(C)C (mixture of isomers) | 199 |  |
|  | COC(=O)CCNC(=O)[C@@H]1O[P@](=O)(Oc2ccccc2C(=O)OC)OCC1(C)C | 4 |  |
| < 9.6 | COC(=O)CCNC(=O)[C@@H]1O[P@](=O)(OCOC(=O)c2ccns2)OCC1(C)C (relative stereo) |  |  |
| < 9.6 | CC(C)(C)C(=O)OCO[P@@]1(=O)OCC(C)(C)[C@H](C(=O)NCCC(=O)OCCS(C)(=O)=O)O1 | 121 |  |
|  | COC(=O)CCNC(=O)[C@@H]1OP(=O)(OCOC(=O)C2(C(N)=O)CC2)OCC1(C)C (mixture of isomers) | 12 |  |
|  | COC(=O)CCNC(=O)[C@@H]1OP(=O)(OCOC(=O)c2scnc2C)OCC1(C)C (mixture of isomers) | 44 |  |
|  | COC(=O)CCNC(=O)[C@@H]1OP(=O)(OCOC(=O)c2scnc2C(C)(C)C)OCC1(C)C (mixture of isomers) | 3 |  |
| > 60 | COC(=O)CCNC(=O)[C@@H]1O[P@@](=O)(OCOC(=O)c2cc(C(C)(C)C)n[nH]2)OCC1(C)C | 101 | Papp [3]: 5.3 ×10⁻⁶ cm/s; half-life [4]: 30 min |
| > 60 | COC(=O)CCNC(=O)[C@@H]1O[P@@](=O)(OCOC(=O)c2cc(C)nn2C)OCC1(C)C (relative stereo) |  |  |
| > 60 | COC(=O)CCNC(=O)[C@@H]1O[P@@](=O)(OCOC(=O)c2scnc2C(C)(C)C)OCC1(C)C (relative stereo) |  |  |
|  | COC(=O)CCNC(=O)[C@@H]1OP(=O)(OCOC(=O)c2ccccc2)OCC1(C)C (mixture of isomers) | 278 |  |
|  | COC(=O)CCNC(=O)[C@@H]1OP(=O)(OCOC(=O)c2ccns2)OCC1(C)C (mixture of isomers) | 37 |  |
| < 9.6 | CC(C)(C)C(=O)OCO[P@@]1(=O)OCC(C)(C)[C@H](C(=O)NCCC(=O)OCc2cncs2)O1 | 133 |  |
| > 60 | COC(=O)CCNC(=O)[C@@H]1O[P@@](=O)(OCOC(=O)c2ccnn2C)OCC1(C)C (relative stereo) |  |  |
| 16.2 | COC(=O)CCNC(=O)[C@@H]1O[P@](=O)(OCOC(=O)c2ocnc2C)OCC1(C)C |  |  |
|  | COC(=O)CCNC(=O)[C@@H]1O[P@](=O)(Oc2ccc(F)cc2)OCC1(C)C | 87 | Papp [3]: 16 ×10⁻⁶ cm/s |
|  | COC(=O)CCNC(=O)[C@@H]1OP(=O)(OCOC(=O)c2ccnn2C)OCC1(C)C (mixture of isomers) | 58 |  |
|  | COC(=O)CCNC(=O)[C@@H]1O[P@](=O)(OCOC(=O)C(C)(C)C)OCC1(C)C | 106 |  |
|  | CCC(CC)C(=O)OCOP1(=O)OCC(C)(C)[C@H](C(=O)NCCC(=O)OC)O1 (mixture of isomers) | 369 |  |
|  | COC(=O)CCNC(=O)[C@@H]1O[P@@](=O)(OCOC(=O)C(C)(C)C)OCC1(C)C | 198 |  |

| Structure (SMILES) | half-life [2] [min] | fold change (FC) [1] | further results |
| --- | --- | --- | --- |
| COC(=O)CCNC(=O)[C@@H]1O[P@](=O)(Oc2ccc(C[C@H](N)C(=O)OC)cc2)OCC1(C)C | 30 | 81 |  |
| COC(=O)CCNC(=O)[C@@H]1OP(=O)(Oc2ccc(F)cc2)OCC1(C)C (mixture of isomers) | > 60 |  |  |
| COC(=O)CCNC(=O)[C@@H]1O[P@](=O)(Oc2ccc(C#N)cc2)OCC1(C)C | 27.6 | 7 |  |
| COC(=O)CCNC(=O)C1OP(=O)(Oc2ccc(F)cc2)OCC1(C)C (mixture of isomers) | > 60 |  |  |
| COC(=O)CCNC(=O)[C@@H]1O[P@](=O)(Oc2ccc(S(F)(F)(F)(F)F)cc2)OCC1(C)C | 30 | 34 |  |
| COC(=O)CCNC(=O)[C@@H]1O[P@](=O)(Oc2ccc(C(F)(F)F)cc2)OCC1(C)C | > 60 | 102 |  |
